The record followed here is PMC3501595 (Biochemical pharmacology, 2012).

In one test the target is topoisomerase IIβ (Homo sapiens, UniProt Q02880). Kind of test: cellular ICE assay of covalent enzyme-DNA complexes in K562 cells. It counts as cell-based.
The target in a further test is T1, topoisomerase I (Homo sapiens, UniProt P11387).
T1 sequence (P11387 2-765): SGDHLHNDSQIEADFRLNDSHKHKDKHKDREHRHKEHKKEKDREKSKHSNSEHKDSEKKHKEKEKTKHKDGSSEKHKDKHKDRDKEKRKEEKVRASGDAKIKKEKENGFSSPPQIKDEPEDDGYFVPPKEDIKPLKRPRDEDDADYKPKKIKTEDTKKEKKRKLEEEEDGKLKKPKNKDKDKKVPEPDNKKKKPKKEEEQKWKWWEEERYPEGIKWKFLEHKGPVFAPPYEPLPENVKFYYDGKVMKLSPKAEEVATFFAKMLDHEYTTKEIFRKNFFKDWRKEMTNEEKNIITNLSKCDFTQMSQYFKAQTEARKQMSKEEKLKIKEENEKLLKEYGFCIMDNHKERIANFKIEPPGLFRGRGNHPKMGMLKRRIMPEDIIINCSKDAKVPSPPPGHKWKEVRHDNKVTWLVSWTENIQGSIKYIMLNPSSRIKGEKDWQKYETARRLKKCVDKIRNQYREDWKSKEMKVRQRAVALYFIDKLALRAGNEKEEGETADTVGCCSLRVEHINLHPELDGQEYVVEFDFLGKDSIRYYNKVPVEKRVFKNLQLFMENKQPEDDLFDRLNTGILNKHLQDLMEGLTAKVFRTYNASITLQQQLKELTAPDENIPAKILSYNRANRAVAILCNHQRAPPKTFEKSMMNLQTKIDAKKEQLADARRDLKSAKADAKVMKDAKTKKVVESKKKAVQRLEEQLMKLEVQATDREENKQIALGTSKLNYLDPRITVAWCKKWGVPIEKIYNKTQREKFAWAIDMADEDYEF
The test can be described thus: pBR322 DNA relaxation gel assay. It counts as biochemical.

In test [1] the target is T2, topoisomerase IIα (Homo sapiens, UniProt P11388). Kind of test: kDNA decatenation gel assay. It counts as biochemical. Summed up: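 Recombinant full-length human topoisomerase IIα. Decatenation: catenated kDNA networks released as individual minicircles in an ATP-dependent reaction, resolved on gel. Cleavage: closed circular pBR322 converted to linear DNA at 37 °C. All components were mixed on ice before the test compound was added. Complexes were trapped with SDS and resolved by ethidium bromide gel electrophoresis.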
T2 sequence (P11388 whole entry): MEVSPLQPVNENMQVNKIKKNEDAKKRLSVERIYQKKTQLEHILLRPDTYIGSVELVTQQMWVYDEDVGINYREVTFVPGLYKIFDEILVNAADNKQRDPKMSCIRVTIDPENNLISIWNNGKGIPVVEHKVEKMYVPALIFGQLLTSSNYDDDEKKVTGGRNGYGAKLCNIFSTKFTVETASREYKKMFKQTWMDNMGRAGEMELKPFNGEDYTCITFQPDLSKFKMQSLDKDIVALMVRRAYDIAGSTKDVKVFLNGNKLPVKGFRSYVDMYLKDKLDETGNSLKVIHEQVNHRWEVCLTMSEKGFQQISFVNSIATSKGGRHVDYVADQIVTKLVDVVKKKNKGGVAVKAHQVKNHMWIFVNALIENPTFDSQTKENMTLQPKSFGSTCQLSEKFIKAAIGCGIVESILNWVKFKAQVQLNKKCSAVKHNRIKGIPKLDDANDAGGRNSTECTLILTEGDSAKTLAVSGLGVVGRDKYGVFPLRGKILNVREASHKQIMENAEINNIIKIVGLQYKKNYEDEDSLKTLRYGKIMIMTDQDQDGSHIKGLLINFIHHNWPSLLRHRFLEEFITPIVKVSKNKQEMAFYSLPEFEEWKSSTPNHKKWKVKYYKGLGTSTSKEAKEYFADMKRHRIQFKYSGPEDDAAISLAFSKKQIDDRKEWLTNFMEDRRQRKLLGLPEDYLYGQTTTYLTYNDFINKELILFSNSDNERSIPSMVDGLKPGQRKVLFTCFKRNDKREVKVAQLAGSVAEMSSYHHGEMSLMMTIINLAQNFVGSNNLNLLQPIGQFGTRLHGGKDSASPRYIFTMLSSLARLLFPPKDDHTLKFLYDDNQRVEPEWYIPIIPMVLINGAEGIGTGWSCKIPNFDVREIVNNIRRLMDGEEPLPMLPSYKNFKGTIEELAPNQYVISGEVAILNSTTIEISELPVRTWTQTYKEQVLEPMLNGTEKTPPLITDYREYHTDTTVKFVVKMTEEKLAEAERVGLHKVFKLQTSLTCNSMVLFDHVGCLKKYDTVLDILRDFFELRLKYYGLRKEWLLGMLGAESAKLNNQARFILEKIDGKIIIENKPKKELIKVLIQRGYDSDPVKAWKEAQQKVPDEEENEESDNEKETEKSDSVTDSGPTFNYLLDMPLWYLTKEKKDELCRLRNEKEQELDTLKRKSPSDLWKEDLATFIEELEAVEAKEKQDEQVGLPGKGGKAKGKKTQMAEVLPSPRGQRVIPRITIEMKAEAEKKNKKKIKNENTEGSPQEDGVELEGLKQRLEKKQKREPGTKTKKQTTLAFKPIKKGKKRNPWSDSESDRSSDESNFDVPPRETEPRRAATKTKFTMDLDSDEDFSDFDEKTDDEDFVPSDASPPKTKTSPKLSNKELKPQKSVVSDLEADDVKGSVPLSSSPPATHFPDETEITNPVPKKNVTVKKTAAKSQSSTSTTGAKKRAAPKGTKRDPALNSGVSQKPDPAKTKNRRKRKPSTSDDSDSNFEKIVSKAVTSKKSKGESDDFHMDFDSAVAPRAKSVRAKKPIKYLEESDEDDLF

Another test deals with T3, yeast topoisomerase II (Saccharomyces cerevisiae, UniProt P06786).
T3 sequence (P06786 1-1428): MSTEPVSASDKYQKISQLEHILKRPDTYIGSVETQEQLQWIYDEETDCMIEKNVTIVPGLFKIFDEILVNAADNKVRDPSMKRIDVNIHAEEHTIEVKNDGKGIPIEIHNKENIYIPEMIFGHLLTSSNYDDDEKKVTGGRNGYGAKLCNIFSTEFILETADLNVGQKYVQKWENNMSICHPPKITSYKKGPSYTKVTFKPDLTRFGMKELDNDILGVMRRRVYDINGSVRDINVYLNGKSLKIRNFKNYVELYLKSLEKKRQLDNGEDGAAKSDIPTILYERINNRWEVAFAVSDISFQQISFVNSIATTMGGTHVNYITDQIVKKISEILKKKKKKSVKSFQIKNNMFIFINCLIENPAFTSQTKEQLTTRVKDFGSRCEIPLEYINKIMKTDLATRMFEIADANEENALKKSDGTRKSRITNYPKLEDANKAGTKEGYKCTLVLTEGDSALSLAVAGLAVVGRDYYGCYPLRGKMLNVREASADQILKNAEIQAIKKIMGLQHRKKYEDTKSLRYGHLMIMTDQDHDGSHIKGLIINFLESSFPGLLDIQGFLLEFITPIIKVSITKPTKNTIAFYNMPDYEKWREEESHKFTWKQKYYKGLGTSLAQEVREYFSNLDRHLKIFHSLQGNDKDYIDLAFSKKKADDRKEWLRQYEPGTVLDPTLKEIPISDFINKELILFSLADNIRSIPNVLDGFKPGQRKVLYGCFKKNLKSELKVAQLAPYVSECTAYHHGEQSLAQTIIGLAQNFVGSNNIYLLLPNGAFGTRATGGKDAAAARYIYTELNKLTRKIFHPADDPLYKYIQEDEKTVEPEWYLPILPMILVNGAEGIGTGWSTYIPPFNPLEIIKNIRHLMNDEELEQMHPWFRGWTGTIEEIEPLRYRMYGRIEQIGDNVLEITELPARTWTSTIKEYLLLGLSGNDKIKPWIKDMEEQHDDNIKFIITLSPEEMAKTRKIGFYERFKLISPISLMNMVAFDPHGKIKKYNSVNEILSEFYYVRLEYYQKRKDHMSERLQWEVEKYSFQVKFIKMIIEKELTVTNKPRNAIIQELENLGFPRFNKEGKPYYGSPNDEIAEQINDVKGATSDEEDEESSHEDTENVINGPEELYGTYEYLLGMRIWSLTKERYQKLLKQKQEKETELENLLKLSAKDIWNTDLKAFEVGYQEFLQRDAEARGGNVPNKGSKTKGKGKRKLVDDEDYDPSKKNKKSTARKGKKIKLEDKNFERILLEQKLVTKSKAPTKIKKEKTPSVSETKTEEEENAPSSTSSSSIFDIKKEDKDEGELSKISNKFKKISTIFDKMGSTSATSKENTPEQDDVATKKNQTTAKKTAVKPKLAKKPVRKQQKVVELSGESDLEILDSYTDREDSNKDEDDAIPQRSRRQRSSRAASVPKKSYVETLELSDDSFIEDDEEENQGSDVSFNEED
Kind of test: ATP/NADH-coupled DNA-independent ATPase assay, purified enzyme. It counts as biochemical.

Test [2] deals with T2, topoisomerase IIα. Kind of test: kDNA decatenation assay at […] ATP. It counts as biochemical.

topoisomerase IIβ, sequence (Q02880 2-1626): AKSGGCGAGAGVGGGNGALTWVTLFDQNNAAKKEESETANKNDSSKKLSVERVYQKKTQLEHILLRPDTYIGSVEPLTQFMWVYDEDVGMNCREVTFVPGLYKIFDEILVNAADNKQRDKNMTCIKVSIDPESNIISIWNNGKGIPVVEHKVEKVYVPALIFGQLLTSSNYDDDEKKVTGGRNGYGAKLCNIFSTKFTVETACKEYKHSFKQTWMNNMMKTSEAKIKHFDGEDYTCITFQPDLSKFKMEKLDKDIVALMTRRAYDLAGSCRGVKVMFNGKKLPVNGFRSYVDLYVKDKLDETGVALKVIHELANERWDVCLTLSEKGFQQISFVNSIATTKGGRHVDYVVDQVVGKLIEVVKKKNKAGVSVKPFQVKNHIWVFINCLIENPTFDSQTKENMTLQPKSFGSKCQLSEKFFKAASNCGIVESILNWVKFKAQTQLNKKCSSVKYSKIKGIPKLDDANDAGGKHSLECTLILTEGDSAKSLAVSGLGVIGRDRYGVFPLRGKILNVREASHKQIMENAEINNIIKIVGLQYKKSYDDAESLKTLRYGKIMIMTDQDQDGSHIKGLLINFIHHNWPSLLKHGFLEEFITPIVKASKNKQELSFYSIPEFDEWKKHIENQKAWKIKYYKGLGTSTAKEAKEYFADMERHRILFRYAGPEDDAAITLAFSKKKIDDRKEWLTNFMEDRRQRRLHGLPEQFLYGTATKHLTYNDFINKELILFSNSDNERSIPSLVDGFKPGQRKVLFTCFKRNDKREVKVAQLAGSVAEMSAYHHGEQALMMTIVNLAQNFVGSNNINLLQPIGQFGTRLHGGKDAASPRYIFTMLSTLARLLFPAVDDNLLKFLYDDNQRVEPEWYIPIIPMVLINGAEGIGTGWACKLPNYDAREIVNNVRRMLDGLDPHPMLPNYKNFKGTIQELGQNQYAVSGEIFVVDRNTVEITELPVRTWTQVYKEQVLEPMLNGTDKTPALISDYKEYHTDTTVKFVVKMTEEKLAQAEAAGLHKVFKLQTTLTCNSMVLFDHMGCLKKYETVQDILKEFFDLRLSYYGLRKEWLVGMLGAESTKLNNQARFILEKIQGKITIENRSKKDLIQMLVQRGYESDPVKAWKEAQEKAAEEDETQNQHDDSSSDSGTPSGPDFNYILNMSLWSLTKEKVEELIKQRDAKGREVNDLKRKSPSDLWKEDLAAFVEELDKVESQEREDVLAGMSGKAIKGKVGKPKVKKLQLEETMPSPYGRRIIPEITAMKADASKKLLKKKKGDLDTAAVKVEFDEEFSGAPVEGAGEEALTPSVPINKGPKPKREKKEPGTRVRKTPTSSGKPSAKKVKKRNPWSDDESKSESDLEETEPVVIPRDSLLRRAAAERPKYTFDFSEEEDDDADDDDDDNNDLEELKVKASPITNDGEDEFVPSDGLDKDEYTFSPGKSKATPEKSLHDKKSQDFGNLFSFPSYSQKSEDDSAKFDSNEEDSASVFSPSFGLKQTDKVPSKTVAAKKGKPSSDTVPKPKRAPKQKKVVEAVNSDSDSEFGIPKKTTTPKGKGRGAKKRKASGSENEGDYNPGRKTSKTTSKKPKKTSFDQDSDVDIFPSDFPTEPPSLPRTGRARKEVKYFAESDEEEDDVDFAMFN

Turning to `COc1cc([C@@H]2c3cc4c(cc3[C@@H](O[C@@H]3O[C@@H]5CO[C@@H](C)O[C@H]5[C@H](O)[C@H]3O)[C@H]3COC(=O)[C@H]23)OCO4)cc(OC)c1O` [etoposide, reference compound], the “cellular ICE assay of covalent enzyme-DNA complexes in K562 cells” value at topoisomerase IIβ was “Both dovitinib and etoposide also induced concentration dependent increases in the amount of the topoisomerase IIβ-covalent complex”.
For the compound `CN1CCN(c2ccc3nc(-c4c(N)c5c(F)cccc5[nH]c4=O)[nH]c3c2)CC1` [dovitinib], the IC50 against topoisomerase I was 6.2 ± 1.7 µM; against topoisomerase IIα [1], 13 ± 4 µM. Further, at yeast topoisomerase II, the Ki worked out at 2.4 ± 1.5 µM. Besides, at topoisomerase IIβ, the “cellular ICE assay of covalent enzyme-DNA complexes in K562 cells” value is “Both dovitinib and etoposide also induced concentration dependent increases in the amount of the topoisomerase IIβ-covalent complex”.
Consider `Nc1ncnc2c1ncn2[C@@H]1O[C@H](COP(=O)(O)OP(=O)(O)NP(=O)(O)O)[C@@H](O)[C@H]1O` [AMP-PNP], for which, on topoisomerase IIα [2], it took 2 ± 0.4 µM to reach half-maximal inhibition (IC50).
